Results of several laboratories.
Protocols differ between the studies behind these lines.
Target: Serine/threonine-protein kinase SBK1 (SBK1, Homo sapiens, UniProt Q52WX2)

CC(=O)c1c(NS(C)(=O)=O)c2cc(-c3ccc(Cl)cc3)c(-c3ccc(Cl)cc3Cl)nc2n(C)c1=O — remaining binding (cell-free assay; competition with immobilised ligand; 1 µM): 77%
Nc1ncc2c(n1)-c1c([nH]c3ccc(C#CC4CC4)cc13)CCCC2 — remaining binding (binding; competition with immobilised ligand; 1 µM): 100%
N[C@@H]1CCN(c2nccc(-c3cnn4ncccc34)n2)C1 — remaining binding (binding; 1 µM): 94%
Cc1cc(NC(=O)c2cccc(S(F)(F)(F)(F)F)c2)cc(-n2ccn3nc(-c4cccnc4)cc23)c1 — remaining binding (cell-free assay; competition with immobilised ligand; 1 µM): 100%
COc1ccnn2ncc(-c3ccnc(N(C)C)n3)c12 — remaining binding (binding; 1 µM): 100%
CCCOc1ccc([C@H]2[C@H](C(=O)O)[C@@H](c3ccc4c(c3)OCO4)CN2CC(=O)Nc2c(CC)cccc2CC)cc1 — remaining binding (cell-free assay; competition with immobilised ligand; 1 µM): 78%
CN(C)c1ncc(F)c(-c2cnn3ncccc23)n1 — remaining binding (binding; 1 µM): 66%
O=C(c1ccc(Nc2ncc(Cl)c(-c3ccc(Cl)s3)n2)cc1)N1CCC(N2CCCC2)CC1 — remaining binding (binding; competition with immobilised ligand; 1 µM): 48%
Cc1c[nH]c2nccc(Oc3c(F)cc(Nc4cc(Cl)nc(N)n4)cc3F)c12 — remaining binding (cell-free assay; competition with immobilised ligand; 0.1 µM): 94%
CC1CCCN1c1nccc(-c2cnn3ncccc23)n1 (stereo not shown) — remaining binding (binding; 1 µM): 100%
COc1ncc2cc3ccccc3nc2c1C#N — remaining binding (cell-free assay; competition with immobilised ligand; 5 µM): 82%
CCC(=O)N[C@H]1CC[C@@H](C(=O)N(C)c2ccc(-c3nc4ccccc4o3)cc2)C1 — remaining binding (cell-free assay; competition with immobilised ligand; 1 µM): 94%
O=C(NCCCN1CCOCC1)c1ccc(Nc2ncc(Cl)c(-c3ccc(Cl)s3)n2)cc1 — remaining binding (binding; competition with immobilised ligand; 1 µM): 52%
CN(C)CC#Cc1ccc(OCCCc2sc(N3CCc4cccc(C(=O)Nc5nc6ccccc6s5)c4C3)nc2C(=O)O)c(F)c1 — remaining binding (cell-free assay; competition with immobilised ligand; 1 µM): 100%
Cc1cnn2ncc(-c3ccnc(N(C)C)n3)c2c1 — remaining binding (binding; 1 µM): 83%
CCOC(=O)c1cc2cc(-c3cc(C(=O)NCc4ccc(C(=O)O)cc4)nn3C)ccc2[nH]1 — remaining binding (cell-free assay; competition with immobilised ligand; 0.1 µM): 90%
C[C@H]1CCN(c2nccc(-c3cnn4ncccc34)n2)C1 — remaining binding (binding; 1 µM): 78%
c1cncc(-c2cccc(Nc3nccc(NC4CCCCC4)n3)c2)c1 — remaining binding (binding; competition with immobilised ligand; 10 µM): 66%
COc1cnc(Nc2cccc(S(N)(=O)=O)c2)nc1N1CCN(c2ccccc2)CC1 — remaining binding (binding; competition with immobilised ligand; 1 µM): 96%
CN(C)c1nccc(-c2cnn3ncccc23)n1 — remaining binding (binding; 1 µM): 100%
O=C(Nc1c[nH]nc1C(=O)NC1CCNCC1)c1cc(F)cc(F)c1 — remaining binding (binding; competition with immobilised ligand; 1 µM): 100%
O=C(c1ccc(Nc2ncc(Cl)c(-c3cc4ccccc4s3)n2)cc1)N1CCC(N2CCCC2)CC1 — remaining binding (binding; competition with immobilised ligand; 1 µM): 52%
